Screening data deposited in PubChem by several laboratories.
This is a sample that favours compounds with a hit; in the whole collection about 0.41% have one here.
S1P3 antagonist: antagonists of human S1P3 receptor; Q99500; AID 485; 0.27% of 170,000 active; inhibition, % at 4.98 µM; CHO S1P3 NFAT-BLA reporter, FRET fluorescence, antagonist mode;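 active means inhibition above the plate cutoff, the mean inhibition of test wells on that plate plus 3 SD, cut at about 28% in these data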;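 further: cells challenged with S1P at its EC80 of 0.8 µM; blue over green emission ratio from cleaved BLA substrate after 4 h stimulation; 0% = S1P-stimulated wells and 100% = unstimulated DMSO-only wells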
Target sequence (Q99500 whole entry, looked up): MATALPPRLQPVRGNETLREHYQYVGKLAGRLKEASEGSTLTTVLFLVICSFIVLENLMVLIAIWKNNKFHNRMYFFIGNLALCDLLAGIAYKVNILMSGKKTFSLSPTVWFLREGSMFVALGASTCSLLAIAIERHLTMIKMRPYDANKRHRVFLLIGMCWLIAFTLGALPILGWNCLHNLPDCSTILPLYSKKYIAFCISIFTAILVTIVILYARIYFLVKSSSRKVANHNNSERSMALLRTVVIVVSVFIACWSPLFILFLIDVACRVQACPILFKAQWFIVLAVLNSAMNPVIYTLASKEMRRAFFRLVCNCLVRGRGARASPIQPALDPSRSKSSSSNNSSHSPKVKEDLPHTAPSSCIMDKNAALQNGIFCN
T cell HTS: T cell immune modulation candidate; response (vesicle binding), % at 7 µM; AID 2052; 2C CD8+ T cell-vesicle binding, flow cytometry; hits give low values; 0.068% of 330,000 active;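 active means response, share of CD8 T cells binding vesicles, and their 90th percentile fluorescence all below set limits, cut at about 80% in these data, passing the limit was not always enough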;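 further: values below 100% mean blocked vesicle binding to the CD8+ T cells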
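Incubation: binding step 1.5 h, 37 °C, antibody labelling 20 min, ice; system: murine 2C transgenic CD8+ T lymphocytes; technique: cytometric PE anti-B7-1 and Alexa647 anti-CD8 signals after 1% paraformaldehyde fixation; also added: QL9-charged Drosophila Ld/ICAM-1/B7-1 vesicles; control set: naked versus QL9-loaded vesicles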
Yeast superoxide: lowers age-related superoxide in aged yeast cells | S. cerevisiae aged cells, superoxide DHE fluorescence; hits give low values | superoxide response (% of plate mean), % at 10 µM | 0.18% of 330,000 active;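 active means superoxide response under a set limit, about three screen SD below normal, cut at about 65% in these data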;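 further: yeast aged for seven days with compound at 30 °C before DHE staining; 100% = average MFI of all compound-treated wells on the plate with controls excluded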
Superoxide pick: confirmation of caloric restriction mimetics inhibiting yeast age-related superoxide; S. cerevisiae aging, superoxide DHE fluorescence; hits give low values; 1% of 850 active; superoxide response (% of plate), % at 10 µM; shares compounds with Yeast superoxide;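 active means superoxide signal below 65% of the plate average of sample wells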;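 further: cells aged with compound for 7 days at 30 degrees C before staining; 100% equals mean DHE fluorescence of all compound wells on the plate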
DHE fluor count: DHE fluorescence interference, counter-screen artifact. fluorescence response, % at 10 µM. S. cerevisiae BY4741, flow cytometry; hits give low values. shares compounds with Yeast superoxide. 850 tested, under 10 active;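 active means fluorescence response below 15%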;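 further: percent of the mean fluorescence averaged over all compound wells on the plate; lower means stronger quenching of DHE signal or ROS scavenging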
Numbers without * were called inactive; i = inactive; nt = no result shown.

SMILES	S1P3 antagonist	T cell HTS	Yeast superoxide	Superoxide pick	DHE fluor count
CNC(=O)c1ccc(Nc2nnc(-c3ccc(O)cc3)c3ccccc23)cc1	nt	380.0	105.4	nt	nt
CC1CCCN(S(=O)(=O)c2ccc(C(=O)Nc3nnc(C4CC4)o3)cc2)C1 (stereo not given)	nt	394.7	64.7*	93.1	100.1
C#CCSc1nnc(-c2ccc(O)cc2)o1	-17.5	176.8	86.4	99.1	101.8
OCCNCC(O)Cn1c2ccccc2c2ccccc21 (stereo not given)	-7.2	358.9	116.7	91.4	89.5
COC(=O)c1ccc2c(=O)n(CCCCCC(=O)N3CCN(c4ccccc4)CC3)c(=O)[nH]c2c1	9.3	i	106.9	nt	nt
CC(C)c1ccc(NC(=O)CCNC(=O)Cn2cnc3ccccc3c2=O)cc1	nt	299.4	92.0	nt	nt
COc1ccc(NS(=O)(=O)c2ccc(S(=O)(=O)N3CCCC3)cc2)cc1Cl	nt	403.4	108.0	nt	nt
CNC(=O)c1ccc(Nc2nnc(-c3ccc(C)c(S(N)(=O)=O)c3)c3ccccc23)cc1	nt	215.2	102.3	93.7	91.0
CCN(CC)CC(O)Cn1c2ccccc2c2ccccc21 (stereo not given)	10.6	368.9	86.5	112.4	90.0
O=C1c2ccccc2CN1C(CO)Cc1ccccc1 (stereo not given)	nt	288.3	91.5	nt	nt
CC(=O)O[C@H]1C[C@@H]2CC[C@@H]3[C@H](CC[C@@]4(C)[C@H]3C[C@H]([N+]3(C)CCCCC3)[C@@H]4OC(C)=O)[C@@]2(C)C[C@@H]1N1CCCCC1	nt	576.3	92.3	102.8	90.8
COc1ccc(-n2ncc3c(NCC(C)C)ncnc32)cc1	-3.8	231.3	77.5	116.7	106.4
O=c1c2sc(-c3ccccc3)cc2nc2n1CCC2	nt	129.8	47.6*	82.9	106.5
CC(NC(=O)N(Cc1ccccc1)Cc1ccc2c(c1)OCO2)(C(F)(F)F)C(F)(F)F	nt	209.1	96.3	nt	nt
CSc1cccc(NC(=O)CN(C)S(=O)(=O)c2cnc[nH]2)c1	nt	284.3	97.5	nt	nt
COc1ccc(S(=O)(=O)Nc2cccc(Cl)c2)cc1OC	-2.1	344.9	104.2	100.8	106.2
O=C(Cc1ccccc1F)Nc1cc(S(=O)(=O)N2CCOCC2)ccc1N1CCCC1	nt	515.4	94.0	109.8	105.1
CCN1C(=O)[C@H]2[C@@H](c3ccc(-c4ccc(Cl)c(Cl)c4)c(OC)c3)N[C@@](Cc3ccccc3)(C(=O)OC)[C@H]2C1=O	nt	0.0	104.3	nt	nt
NC(=O)COc1ccc(Nc2nnc(-c3ccc(O)cc3)c3ccccc23)cc1	4.0	207.0	90.2	nt	nt
Cc1nc(N(CCO)C2CCCCC2)c2nnn(Cc3ccccc3)c2n1	nt	202.5	102.2	nt	nt
O=C(Nc1cccc(Cl)c1)Nc1ccc2nccnc2c1	nt	154.5	59.7*	85.9	93.6
COc1ccccc1C(=O)NCCCCNC(=O)c1ccccc1OC	nt	104.3	99.3	nt	nt
CCn1c2ccccc2c2cc(NC(=O)C(C)OC(=O)c3ccc(NC(=O)CC#N)cc3)ccc21 (stereo not given)	nt	388.4	101.0	nt	nt
COc1ccc(-c2nc3c4c(ncn3n2)-c2ccccc2CC42CCCC2)cc1	1.2	0.0	63.9*	106.8	99.4
Cc1nc(-c2ccc(S(=O)(=O)Nc3cc(S(=O)(=O)N(C)C)ccc3C)s2)cs1	-5.0	396.0	63.8*	114.1	116.8
SMILES	S1P3 antagonist	T cell HTS	Yeast superoxide	Superoxide pick	DHE fluor count
COc1ccc(-n2ncc3c(NC(C)C)ncnc32)cc1	22.6	236.2	85.2	nt	nt
COc1ccccc1-c1nnc(NC(=O)c2ccc(S(=O)(=O)N3CCCC3)cc2)o1	nt	0.0	101.0	116.1	105.6
O=C(COn1nnc2ccc(C(F)(F)F)cc21)Nc1nnc(-c2ccccc2)o1	-23.1	476.1	60.2*	97.6	110.9
Cc1ccc(S(=O)(=O)NC(=O)NCC2CCN(S(=O)(=O)c3ccccc3)CC2)cc1	nt	220.4	106.8	nt	nt
COc1ccc(N(CC(=O)NC2CCCCC2)C(=O)CCCC(=O)Nc2ccccn2)cc1	nt	367.2	94.7	nt	nt
CCOc1ccc2nc(NCCCNS(=O)(=O)c3ccc(F)cc3)c(C#N)cc2c1	nt	367.7	123.0	nt	nt
NS(=O)(=O)c1ccc(CCNS(=O)(=O)c2ccc3c(c2)NC(=O)CO3)cc1	nt	310.2	124.2	nt	nt
COc1cc(C(=O)Nc2ccn(C)n2)ccc1OC(F)F	nt	719.5	134.2	nt	nt
COc1ccc(-c2sc3cc4c(cc3c2C#Cc2ccc(N)cc2)OCO4)cc1	nt	411.8	100.0	nt	nt
CCCCNc1ncnc2c1cnn2-c1ccc(Cl)cc1	17.1	i	84.7	nt	nt
CNS(=O)(=O)c1cc(-c2nnc(Nc3ccc(CC(N)=O)cc3)c3ccccc23)ccc1C	nt	177.7	101.3	nt	nt
Cn1c2ccccc2c(=O)c2c(=O)n(C3CCCCCC3)c(C3CCCCC3)nc21	2.1	nt	nt	nt	nt
N#Cc1cc(N)c(Nc2ccccc2)cc1C#N	21.8	272.8	86.2	nt	nt
O=[N+]([O-])c1cc(Br)c(Nc2ccccc2)c([N+](=O)[O-])c1	nt	12.5	53.2*	84.5	100.3
Cc1ccc(CNc2ncnc3c2cnn3-c2ccccc2)cc1	21.0	413.8	94.1	nt	nt
CC1(C)Cc2c(sc3nc(N/N=C/c4ccccc4)[nH]c(=O)c23)CO1	-2.1	189.7	94.2	nt	nt
CCCc1c(C(=O)Nc2ccc(F)cc2C)cnn1-c1ccccc1	-7.2	263.1	86.7	nt	nt
O=C(c1cccc(Cl)c1)N1CCC2(CC1)NCCc1[nH]cnc12	nt	367.3	89.2	nt	nt
O=C(CC(Cc1ccccc1)C(=O)O)Nc1ccc(Cl)c(Cl)c1 (stereo not given)	nt	81.4	106.8	nt	nt
CS(=O)(=O)c1cccc(-c2nnc(NC(=O)c3ccc(S(=O)(=O)N4CCCC4)cc3)o2)c1	nt	289.8	102.7	nt	nt
COc1ccc(S(=O)(=O)Nc2ccc(F)c(F)c2)cc1Cl	0.8	288.3	123.2	98.7	108.9
CC(=O)NC(C)c1ccc(C(=O)CSc2nnc(C3CC3)n2C2CC2)cc1 (stereo not given)	nt	234.0	101.0	nt	nt
Cc1ccc(N(CC(=O)NCc2ccccc2)C(=O)CCC(=O)Nc2ccccn2)cc1	nt	308.5	96.3	nt	nt
Cc1cc(S(=O)(=O)NCCCN2CCOCC2)ccc1Br	nt	440.3	85.3	nt	nt
Cc1ccc(-c2nnc(Nc3ccc(OCC(N)=O)cc3)c3ccccc23)cc1S(N)(=O)=O	nt	49.7	104.2	103.8	97.4
SMILES	S1P3 antagonist	T cell HTS	Yeast superoxide	Superoxide pick	DHE fluor count
COc1c2c(cc3oc(CO[C@@H]4O[C@H](CO)[C@@H](O)[C@H](O)[C@H]4O)cc(=O)c13)O[C@H](C(C)(C)O)C2	nt	425.6	97.0	nt	nt
COc1ccc(C(=O)NC2CCN(CC(=O)NCc3ccccc3F)CC2)cc1	nt	297.9	100.6	nt	nt
CC(=O)OCCN(Cc1ccccc1)Cc1ccc2c(c1)OCO2	-7.9	465.0	64.4*	116.2	111.0
CC1CCCN(S(=O)(=O)c2ccc(C(=O)Nc3nnc(-c4ccccc4Cl)o3)cc2)C1 (stereo not given)	5.4	187.9	105.8	nt	nt
CCOc1ccc2nc(NCCCNS(=O)(=O)c3ccccc3)c(C#N)cc2c1	-42.7	413.8	64.7*	99.8	92.3
Cc1cc(C(=O)NC(C)CCc2ccccc2)ccc1[N+](=O)[O-] (stereo not given)	nt	512.5	95.9	nt	nt
Cc1ccc([C@@H]2[C@@H]3C(=O)N(C)C(=O)[C@@H]3[C@]3(Cc4ccccc4)C(=O)N(Cc4ccccn4)CC(=O)N23)o1	nt	548.3	94.3	nt	nt
